# High-throughput results deposited in PubChem BioAssay by Johns Hopkins Ion Channel Center.
# The list is not random: actives were taken first. Their share in the collection is about 3%.
# TRPC6 act = activators of mouse TRPC6 channel. B-score at 10 µM. 0.13% of 310,000 active. HEK293-TRPC6 membrane potential dye fluorescence; active compounds read high. Q61143;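 active = B-score of the integrated fluorescence ratio above library mean plus 3 SD, and starting fluorescence ratio within library mean plus 5 SD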;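 note: higher score means more depolarization so channel activation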
# Target sequence (Q61143 whole entry, looked up): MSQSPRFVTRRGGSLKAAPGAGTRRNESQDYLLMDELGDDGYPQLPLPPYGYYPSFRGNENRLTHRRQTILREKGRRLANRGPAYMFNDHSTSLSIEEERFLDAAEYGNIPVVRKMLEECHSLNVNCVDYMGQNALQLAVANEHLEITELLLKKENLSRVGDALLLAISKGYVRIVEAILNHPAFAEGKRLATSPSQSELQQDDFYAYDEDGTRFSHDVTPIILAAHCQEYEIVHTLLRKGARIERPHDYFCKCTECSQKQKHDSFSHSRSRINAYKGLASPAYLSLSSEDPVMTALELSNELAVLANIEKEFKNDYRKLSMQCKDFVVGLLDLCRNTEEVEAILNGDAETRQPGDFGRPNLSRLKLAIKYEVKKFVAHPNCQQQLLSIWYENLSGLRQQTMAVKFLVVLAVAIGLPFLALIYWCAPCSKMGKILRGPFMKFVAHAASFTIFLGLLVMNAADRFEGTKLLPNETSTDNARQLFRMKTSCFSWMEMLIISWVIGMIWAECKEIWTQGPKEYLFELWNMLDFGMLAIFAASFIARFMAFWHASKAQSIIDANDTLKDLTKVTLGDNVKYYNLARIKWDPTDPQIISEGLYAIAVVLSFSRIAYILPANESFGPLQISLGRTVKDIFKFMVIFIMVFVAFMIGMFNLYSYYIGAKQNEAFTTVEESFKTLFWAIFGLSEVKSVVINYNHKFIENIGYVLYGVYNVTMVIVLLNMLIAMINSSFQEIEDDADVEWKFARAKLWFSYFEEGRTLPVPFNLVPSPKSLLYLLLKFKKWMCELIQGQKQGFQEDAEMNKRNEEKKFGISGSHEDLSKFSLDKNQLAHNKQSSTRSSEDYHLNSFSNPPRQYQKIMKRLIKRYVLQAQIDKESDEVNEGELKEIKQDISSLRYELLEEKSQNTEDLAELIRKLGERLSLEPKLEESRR
# TRPC4 potent = TRPC4 (mouse) allosteric potentiation. 0.42% of 310,000 active. AID 2227. B-score at 10 µM. HEK293 TRPC4beta/mu-opioid, DAMGO EC20, Fluo-4 Ca2+ flux; active compounds read high;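 active = B-score of calcium response area above 5 SD of library B-scores, with initial fluorescence ratio within 5 SD of library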;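 note: B-score of integrated fluorescence ratio over time as area under calcium response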
# TRPC4 agonist = TRPC4 (mouse) channel activation | AID 2237 | 0.49% of 310,000 active | Q9QUQ5 | HEK293 TRPC4beta/mu-opioid, Fluo4 calcium fluorescence; active compounds read high | B-score at 10 µM;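 active = B-score above 5 SD of library B-scores, and initial fluorescence ratio not above library mean plus 5 SD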;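 note: positive B-score marks a calcium rise read as TRPC4 activation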
#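 Assay system: HEK293 stable line with TRPC4beta plus mu-opioid receptor. Times: dye 45 min RT, read 110 s. Measured by: kinetic Fluo4 calcium fluorescence. Measure: B score of integrated ratio. Controls: assay buffer as low control, maximal DAMGO as high control.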
# TRPC4 inh = TRPC4 (mouse) channel inhibition; HEK293 TRPC4beta/mu-opioid, DAMGO-evoked Fluo4 calcium flux; active compounds read low; 0.39% of 300,000 active; Q9QUQ5; B-score at 10 µM;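 active = B-score over 3 SD under the library average, no early fluorescence shift, positive overall ratio signal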
#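 Material: HEK293 cells with stable TRPC4beta plus mu-opioid receptor expression / Probe or stimulus: DAMGO in two steps, submaximal then maximal / Compound: single concentration per test compound / Technique: kinetic Fluo4 fluorescence imaging of calcium influx / Read-out: per-well B score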
# TRPC6 inhibitor = inhibitors of mouse TRPC6 channel; HEK293-TRPC6, membrane potential dye, ACh-evoked depolarization; active compounds read low; 1.1% of 310,000 active; Q61143; B-score at 10 µM;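 active = B-score under library mean minus 3 SD, initial fluorescence not abnormally high, positive integrated signal ratio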;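 note: B-score derived from integrated fluorescence ratio over the kinetic read; more negative B-score means stronger inhibition of depolarization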
# Kir21 inh = Kir2.1 (mouse) channel inhibition; P35561; HEK293-Kir2.1, FluxOR thallium flux fluorescence; active compounds read low; B-score at 10 µM; 0.85% of 310,000 active;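 active = fluorescence ratio B-score at or below minus 3 SD of library scores, with starting-brightness B-score within 2 SD, cut at about -4.2 in these data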;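 note: channel flux triggered by added potassium and thallium sulfate stimulus; B-score of peak minus minimum fluorescence over baseline after thallium stimulus; more negative B-score means stronger Kir2.1 block with less thallium influx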
# TRPC4 sel inh 2 = second check of whether TRPC6 inhibitors also affect mouse TRPC4. shares compounds with TRPC6 inhibitor. HEK293 TRPC4/MOR, membrane potential dye fluorescence; channel activated by saturating DAMGO dose. 42% of 920 active. inhibition, % at 10 µM;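 active = compounds whose fluorescence signal differed from control wells by over 3 SD, either direction, in both duplicate plates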
# TRPC4 spec = selectivity of TRPC6 inhibitors: effect on mouse TRPC4; HEK293 TRPC4/mu-opioid, membrane potential fluorescence; activity change, negative = inhibition, % at 10 µM; shares compounds with TRPC6 inhibitor; AID 2777; 61% of 920 active;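 active = rise or fall in signal beyond 3 SD of buffer-only wells in both replicate plates, either sign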;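 note: integrated kinetic ratio of fluorescence range over baseline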
# HEK293 MPD ctr 2-1 = parental HEK293 nonspecific activity of TRPC6 inhibitors, second screen; shares compounds with TRPC6 inhibitor; parental HEK293 membrane potential dye fluorescence; maximal acetylcholine challenge after compound addition; signal change vs control, % at 10 µM; 31% of 920 active; AID 2779;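 active = membrane potential signal moving either way by over 3 SD of the maximum-effect control, in both duplicate plates, meaning non-specific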
# HEK293 MPD ctr-1 = parental HEK293 nonspecific activity of TRPC6 inhibitors; shares compounds with TRPC6 inhibitor; parental HEK293 membrane potential dye fluorescence; membrane potential signal change, % at 10 µM; 60% of 920 active; AID 2780;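 active = membrane potential signal shifting up or down by more than 3 SD of buffer-only wells, on both duplicate plates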
# HEK293 MPD ctr-2 = checks TRPC6 modulator effects in parental HEK293 cells; membrane potential signal change, % at 10 µM; shares compounds with TRPC6 inhibitor; AID 488924; membrane potential dye fluorescence; 51% of 2,400 active;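 active = membrane potential signal moves up or down beyond 5 SD from buffer-only wells, on both duplicate plates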
# HEK293 MPD ctr 2-2 = second counter-screen for TRPC6 modulators: effect in parental HEK293 cells; shares compounds with TRPC6 inhibitor; membrane potential dye fluorescence; after compound, maximal acetylcholine stimulation; inhibition, % at 10 µM; 14% of 2,400 active; AID 488926;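 active = membrane potential signal drops by more than 5 SD from the mean control signal, in both duplicate plates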;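 note: plate controls were acetylcholine ECmax control wells for no effect and buffer only wells for full effect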
# TRPC4/MOR mod = selectivity of TRPC6 modulators against mouse TRPC4 | AID 488927 | HEK293 TRPC4/mu-opioid, membrane potential fluorescence | percent change from control (negative = decrease, positive = increase), % at 10 µM | shares compounds with TRPC6 inhibitor | 69% of 2,400 active;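 active = membrane potential signal moved up or down beyond 5 SD of buffer control wells, in both duplicate plates, actives on both sides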;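 note: plate controls were assay buffer wells for no effect and DAMGO maximal-effect wells for full effect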
# TRPC4/MOR inh 2 = second check of whether TRPC6 modulators also affect mouse TRPC4; shares compounds with TRPC6 inhibitor; HEK293 TRPC4/mu-opioid, membrane potential dye fluorescence; stimulated with maximal-effect DAMGO; inhibition, % at 10 µM; 55% of 2,400 active;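 active = drop in membrane potential signal beyond 5 SD of the control wells in both duplicate plates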;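 note: TRPC4 counter screen for TRPC6 hits run under conditions tuned for TRPC6 not TRPC4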
# TRPC6 block conf = mouse TRPC6 inhibitor confirmation | inhibition, % at 10 µM | 43% of 3,300 active | shares compounds with TRPC6 inhibitor | HEK293-TRPC6, membrane potential dye, ACh-evoked depolarization;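 active = fluorescence ratio falls more than 5 SD below the full-stimulation control mean, in both duplicate runs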;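 note: integrated fluorescence ratio of peak minus minimum over baseline after agonist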
# TRPC6 act conf = confirmation of mouse TRPC6 activators. 11% of 2,800 active. HEK293-TRPC6 membrane potential dye fluorescence, FDSS. activation, % at 10 µM. shares compounds with TRPC6 inhibitor;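 active = ratio signal rise beyond 5 SD above unstimulated control wells' mean, seen in both duplicate runs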;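 note: plate controls were buffer EC0 wells for no effect and acetylcholine ECmax response for full effect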
# Active calls of the source: *; i = inactive; . = no result shown.
SMILES,TRPC6 act,TRPC4 potent,TRPC4 agonist,TRPC4 inh,TRPC6 inhibitor,Kir21 inh,TRPC4 sel inh 2,TRPC4 spec,HEK293 MPD ctr 2-1,HEK293 MPD ctr-1,TRPC6 block conf,TRPC6 act conf,others
O=c1oc2ccccc2c(O)c1C(c1ccc([N+](=O)[O-])cc1)c1c(O)c2ccccc2oc1=O,i,i,i,i,-7.29*,0.19,i,i,i,-272.5%*,i,i,
CN1CCN(c2ccc([N+](=O)[O-])c(NCc3ccco3)c2)CC1,i,i,i,i,i,-0.61,.,.,.,.,.,.,
N#CC(C#N)=C(C#N)c1ccc(Nc2ccccc2)cc1,i,i,i,i,-8.54*,-2.59,i,-10.1%*,i,i,i,i,
c1ccc(C2NCCc3[nH]cnc32)cc1 (stereo unspecified),i,i,i,i,i,-0.47,.,.,.,.,.,.,
O=C(NCCCN1CCOCC1)C(Cl)(Cl)Cl,i,i,i,i,i,1.34,.,.,.,.,.,.,
COc1ccc(OCC#CCN2CCCCCC2)cc1,i,i,i,i,i,0.55,.,.,.,.,.,.,
Cc1cc(N2CCN(C)CC2)nc2ccccc12,i,i,i,i,i,-0.34,.,.,.,.,.,.,
COc1ccc(-c2cc(-c3ccccc3)[n+](C)c(-c3ccccc3)c2)cc1,i,i,i,i,-5.57*,-2.49,.,.,.,.,i,i,HEK293 MPD ctr-2=i;HEK293 MPD ctr 2-2=i;TRPC4/MOR mod=i;TRPC4/MOR inh 2=i
Cc1ccc(C2CC3CCC(C2)N3Cc2ccccc2F)cc1 (stereo unspecified),13.4*,i,i,i,i,-1.29,.,.,.,.,i,57.5%*,HEK293 MPD ctr-2=127.0%*;HEK293 MPD ctr 2-2=i;TRPC4/MOR mod=49.0%*;TRPC4/MOR inh 2=42.5%*
CCCn1ncc(CN2CCCC(C(=O)c3cccc(OC)c3)C2)c1C (stereo unspecified),i,i,i,i,-5.92*,-0.01,.,.,.,.,50.0%*,.,HEK293 MPD ctr-2=124.5%*;HEK293 MPD ctr 2-2=i;TRPC4/MOR mod=28.5%*;TRPC4/MOR inh 2=i
COc1cc2c(cc1OC)-c1c(OC)c(OC)cc3c1C(C2)N(C)CC3 (stereo unspecified),i,i,i,i,-5.43*,0.59,.,.,.,.,53.0%*,i,HEK293 MPD ctr-2=-234.5%*;HEK293 MPD ctr 2-2=i;TRPC4/MOR mod=-44.5%*;TRPC4/MOR inh 2=51.0%*
O=c1[nH]c2ccccc2c(=O)n1-c1ccc(Cl)cc1Cl,i,i,i,i,i,-2.34,.,.,.,.,.,.,
Cc1ccccc1-[n+]1c(-c2ccccc2)cc(-c2ccccc2)cc1-c1ccccc1,i,i,i,i,-10*,-15.8*,60.5%*,20.1%*,i,7.1%*,99.6%*,i,
C#CC[N+]1(C)[C@@H]2CC[C@H]1CC(OC(=O)C(CO)c1ccccc1)C2 (stereo partly specified),i,i,i,i,-10.6*,1.39,i,i,-21.0%*,i,94.1%*,i,
CCCCCCCSc1cc(OC)c(CCNC)cc1OC,i,i,i,i,-5.09*,-9.82*,.,.,.,.,43.0%*,i,HEK293 MPD ctr-2=i;HEK293 MPD ctr 2-2=i;TRPC4/MOR mod=i;TRPC4/MOR inh 2=49.5%*
CC(Cc1ccccc1Sc1ccc(O)cc1)N(C)C (stereo unspecified),i,i,i,i,-6.63*,-2.43,41.0%*,43.4%*,i,4.2%*,i,i,
Cn1c(=O)c2c(nc(N/N=C/c3c(O)n(C4CCCCC4)c(=S)[nH]c3=O)n2C)n(C)c1=O,i,i,i,i,i,1.52,.,.,.,.,.,.,
CCNCCNc1ccc([N+](=O)[O-])c2cccnc12,i,18*,i,i,-5.94*,-0.25,.,.,.,.,72.0%*,i,HEK293 MPD ctr-2=-288.5%*;HEK293 MPD ctr 2-2=i;TRPC4/MOR mod=-39.5%*;TRPC4/MOR inh 2=54.0%*
Cc1cnc(NC(=O)CN2CCCCC2)s1,i,i,i,i,i,-1.05,.,.,.,.,.,.,
O=C(C(=O)N1CCOCC1)c1cn(Cc2ccc(F)cc2)c2ccccc12,i,i,i,i,i,-0.02,.,.,.,.,.,.,
O=C(c1ccccc1)C(CN1CCCC1)c1ccccc1 (stereo unspecified),i,i,i,i,i,-1.21,.,.,.,.,.,.,
C[N+]1(C)CCC(OC(=O)C(c2ccccc2)c2ccccc2)CC1,i,i,i,i,-7.29*,-1.42,i,i,-17.5%*,i,91.1%*,i,
Cc1ccsc1C(=O)C1CCCN(Cc2cnc(N3CCCC3)s2)C1 (stereo unspecified),i,i,i,i,i,0.1,.,.,.,.,.,.,
C[C@@H]1CC2(CCCC[N+]2(C)C)C[C@H]1C,i,i,i,.,i,-0.4,.,.,.,.,.,.,
CC1CC(OC(=O)c2ccccc2)(c2ccccc2)C(C)CN1C (stereo unspecified),i,i,i,i,i,-1.38,.,.,.,.,.,.,
